# Assays:
# Settings in all cases: stereoisomer not certain
# UniProt Q7TR71 = target: T1, UniProt Q7TR71
# T1 sequence (whole entry): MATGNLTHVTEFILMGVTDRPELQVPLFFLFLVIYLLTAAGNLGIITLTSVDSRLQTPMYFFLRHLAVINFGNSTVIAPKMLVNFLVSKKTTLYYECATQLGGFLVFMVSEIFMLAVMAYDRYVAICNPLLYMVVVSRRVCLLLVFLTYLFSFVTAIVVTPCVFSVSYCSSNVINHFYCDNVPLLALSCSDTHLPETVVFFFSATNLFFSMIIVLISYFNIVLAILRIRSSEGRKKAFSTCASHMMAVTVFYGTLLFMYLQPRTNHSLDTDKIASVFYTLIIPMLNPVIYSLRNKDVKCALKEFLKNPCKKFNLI
# Summary of the method: (§1)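 Each entry records the cell line, G-protein, co-transfected protein and tags used. Methods varied with the source, often transient luciferase assays in mammalian cell lines. A receptor–molecule pair is called responsive (active) if the original authors judged its signal statistically different from baseline and non-responsive (inactive) otherwise.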
# UniProt Q7TR79 = target: T2, UniProt Q7TR79
# T2 sequence (whole entry): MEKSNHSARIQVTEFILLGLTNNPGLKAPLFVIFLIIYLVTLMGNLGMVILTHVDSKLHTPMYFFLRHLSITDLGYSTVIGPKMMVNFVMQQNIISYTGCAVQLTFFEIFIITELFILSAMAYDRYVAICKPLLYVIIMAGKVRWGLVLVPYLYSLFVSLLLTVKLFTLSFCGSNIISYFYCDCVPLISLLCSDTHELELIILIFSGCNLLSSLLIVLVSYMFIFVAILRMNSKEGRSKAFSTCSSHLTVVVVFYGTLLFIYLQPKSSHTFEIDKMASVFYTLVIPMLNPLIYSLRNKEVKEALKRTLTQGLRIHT
# Summary of the method: as §1
# UniProt Q7TRA3 = target: T3, UniProt Q7TRA3
# T3 sequence (whole entry): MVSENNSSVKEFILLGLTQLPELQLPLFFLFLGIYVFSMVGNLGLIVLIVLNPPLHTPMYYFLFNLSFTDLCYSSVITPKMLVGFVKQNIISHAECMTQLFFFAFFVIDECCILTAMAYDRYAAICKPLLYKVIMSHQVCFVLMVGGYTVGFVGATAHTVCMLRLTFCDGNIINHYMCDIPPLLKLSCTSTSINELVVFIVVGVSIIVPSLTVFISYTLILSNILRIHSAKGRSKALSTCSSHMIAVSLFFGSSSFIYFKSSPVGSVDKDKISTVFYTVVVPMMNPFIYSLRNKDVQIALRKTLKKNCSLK
# Summary of the method: as §1
# UniProt Q7TRE4 = target: T4, UniProt Q7TRE4
# T4 sequence (whole entry): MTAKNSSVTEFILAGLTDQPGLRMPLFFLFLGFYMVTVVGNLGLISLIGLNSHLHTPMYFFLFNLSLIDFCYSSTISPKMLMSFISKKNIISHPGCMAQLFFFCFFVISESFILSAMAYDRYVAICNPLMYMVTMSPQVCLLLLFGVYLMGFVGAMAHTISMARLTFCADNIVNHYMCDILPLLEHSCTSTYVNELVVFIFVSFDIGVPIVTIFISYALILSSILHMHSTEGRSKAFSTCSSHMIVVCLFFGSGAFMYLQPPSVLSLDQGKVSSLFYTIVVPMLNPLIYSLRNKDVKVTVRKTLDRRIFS
# Summary of the method: as §1
# UniProt Q7TRW1 = target: T5, UniProt Q7TRW1
# T5 sequence (whole entry): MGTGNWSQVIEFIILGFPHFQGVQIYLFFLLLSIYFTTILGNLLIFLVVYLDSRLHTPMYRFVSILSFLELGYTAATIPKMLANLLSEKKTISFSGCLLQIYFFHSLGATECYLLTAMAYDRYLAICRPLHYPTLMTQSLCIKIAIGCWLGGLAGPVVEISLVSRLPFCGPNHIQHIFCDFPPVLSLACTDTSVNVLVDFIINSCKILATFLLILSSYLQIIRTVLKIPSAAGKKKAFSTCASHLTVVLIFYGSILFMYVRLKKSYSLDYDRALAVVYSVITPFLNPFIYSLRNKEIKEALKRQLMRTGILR
# Summary of the method: as §1
# UniProt Q7TRX0 = target: T6, UniProt Q7TRX0
# T6 sequence (whole entry): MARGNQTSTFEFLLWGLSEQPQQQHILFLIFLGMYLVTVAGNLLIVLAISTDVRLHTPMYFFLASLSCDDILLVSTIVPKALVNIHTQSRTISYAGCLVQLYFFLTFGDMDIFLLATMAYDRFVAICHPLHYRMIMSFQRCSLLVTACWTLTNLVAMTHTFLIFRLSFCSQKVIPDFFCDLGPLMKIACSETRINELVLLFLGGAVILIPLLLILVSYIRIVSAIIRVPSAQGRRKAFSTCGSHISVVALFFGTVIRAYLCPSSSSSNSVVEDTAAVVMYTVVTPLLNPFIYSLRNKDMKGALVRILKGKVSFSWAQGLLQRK
# Summary of the method: as §1
# UniProt Q8VEU7 = target: T7, UniProt Q8VEU7
# T7 sequence (whole entry): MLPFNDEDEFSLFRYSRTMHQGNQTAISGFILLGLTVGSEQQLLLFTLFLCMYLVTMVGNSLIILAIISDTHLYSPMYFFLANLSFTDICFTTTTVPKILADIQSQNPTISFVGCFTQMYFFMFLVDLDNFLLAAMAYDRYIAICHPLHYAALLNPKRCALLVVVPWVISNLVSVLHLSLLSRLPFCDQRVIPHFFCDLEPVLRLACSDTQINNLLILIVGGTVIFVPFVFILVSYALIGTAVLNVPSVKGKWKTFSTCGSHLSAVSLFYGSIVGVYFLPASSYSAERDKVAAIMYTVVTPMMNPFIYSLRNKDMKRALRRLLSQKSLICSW
# Summary of the method: as §1
# UniProt Q8VF05 = target: T8, UniProt Q8VF05
# T8 sequence (whole entry): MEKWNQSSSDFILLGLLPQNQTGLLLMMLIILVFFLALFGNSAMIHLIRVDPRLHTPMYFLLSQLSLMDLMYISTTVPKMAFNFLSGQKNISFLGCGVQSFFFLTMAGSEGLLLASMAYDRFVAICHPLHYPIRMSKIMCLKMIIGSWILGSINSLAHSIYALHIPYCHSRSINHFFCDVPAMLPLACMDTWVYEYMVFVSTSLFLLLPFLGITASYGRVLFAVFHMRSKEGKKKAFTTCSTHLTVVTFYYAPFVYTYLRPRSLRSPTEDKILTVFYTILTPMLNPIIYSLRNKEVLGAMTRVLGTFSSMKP
# Summary of the method: as §1
smiles,measurement,setting,value
CCCCC(=O)CC,odorant receptor agonist call,UniProt Q7TR71,inactive
same,odorant receptor agonist call,UniProt Q7TR79,inactive
same,odorant receptor agonist call,UniProt Q7TRA3,inactive
same,odorant receptor agonist call,UniProt Q7TRE4,inactive
same,odorant receptor agonist call,UniProt Q7TRW1,inactive
same,odorant receptor agonist call,UniProt Q7TRX0,inactive
same,odorant receptor agonist call,UniProt Q8VEU7,inactive
same,odorant receptor agonist call,UniProt Q8VF05,active
OCCc1ccccc1,odorant receptor agonist call,UniProt Q7TR79,inactive
same,odorant receptor agonist call,UniProt Q7TRX0,inactive
CCCCCOC(=O)CCC,odorant receptor agonist call,UniProt Q7TR79,inactive
same,odorant receptor agonist call,UniProt Q7TRX0,inactive
CCSCC,odorant receptor agonist call,UniProt Q7TR79,inactive
same,odorant receptor agonist call,UniProt Q7TRX0,inactive
CSSCc1ccco1,odorant receptor agonist call,UniProt Q7TR79,inactive
same,odorant receptor agonist call,UniProt Q7TRX0,inactive
CCCCCCC(C=O)=Cc1ccccc1,odorant receptor agonist call,UniProt Q7TR79,inactive
same,odorant receptor agonist call,UniProt Q7TRX0,inactive
CCSSCC,odorant receptor agonist call,UniProt Q7TR79,inactive
same,odorant receptor agonist call,UniProt Q7TRX0,inactive
CNc1ccccc1C(=O)OC,odorant receptor agonist call,UniProt Q7TR79,inactive
same,odorant receptor agonist call,UniProt Q7TRX0,inactive
CCCCCCCCOC=O,odorant receptor agonist call,UniProt Q7TR79,inactive
same,odorant receptor agonist call,UniProt Q7TRX0,inactive
c1ccc2ncccc2c1,odorant receptor agonist call,UniProt Q7TR79,inactive
same,odorant receptor agonist call,UniProt Q7TRX0,inactive
CCc1occc(=O)c1O,odorant receptor agonist call,UniProt Q7TR79,inactive
same,odorant receptor agonist call,UniProt Q7TRX0,inactive
COc1nccnc1C(C)C,odorant receptor agonist call,UniProt Q7TR79,inactive
same,odorant receptor agonist call,UniProt Q7TRX0,inactive
CCOC(=O)CC(C)C,odorant receptor agonist call,UniProt Q7TR79,inactive
same,odorant receptor agonist call,UniProt Q7TRX0,inactive
CCCCCCCCC=CC=O,odorant receptor agonist call,UniProt Q7TR79,inactive
same,odorant receptor agonist call,UniProt Q7TRX0,inactive
O=C(OCc1ccccc1)c1ccccc1O,odorant receptor agonist call,UniProt Q7TR79,inactive
same,odorant receptor agonist call,UniProt Q7TRX0,inactive
CCCCCC(=Cc1ccccc1)C(OC)OC,odorant receptor agonist call,UniProt Q7TR79,inactive
same,odorant receptor agonist call,UniProt Q7TRX0,inactive
CC1CCC(C(C)C)C(=O)C1 (stereo not drawn),odorant receptor agonist call,UniProt Q7TR79,inactive
same,odorant receptor agonist call,UniProt Q7TRX0,inactive
CCN(CC)CC,odorant receptor agonist call,UniProt Q7TR79,inactive
same,odorant receptor agonist call,UniProt Q7TRX0,inactive
C=C(C)C1CC=C(C)CC1 (stereo not drawn),odorant receptor agonist call,UniProt Q7TR79,inactive
same,odorant receptor agonist call,UniProt Q7TRX0,inactive
CC(=O)C=CC1=C(C)CCCC1(C)C,odorant receptor agonist call,UniProt Q7TR79,inactive
same,odorant receptor agonist call,UniProt Q7TRX0,inactive
CCOC(=O)C(C)CC (stereo not drawn),odorant receptor agonist call,UniProt Q7TR79,inactive
same,odorant receptor agonist call,UniProt Q7TRX0,inactive
CC1CC=CCCCCCCCCCC(=O)C1 (stereo not drawn),odorant receptor agonist call,UniProt Q7TR79,inactive
same,odorant receptor agonist call,UniProt Q7TRX0,inactive
CCc1ncc(C)nc1CC,odorant receptor agonist call,UniProt Q7TR79,inactive
same,odorant receptor agonist call,UniProt Q7TRX0,inactive
CCCCC=O,odorant receptor agonist call,UniProt Q7TR79,inactive
same,odorant receptor agonist call,UniProt Q7TRX0,inactive
CCCC(C)C(=O)OCC (stereo not drawn),odorant receptor agonist call,UniProt Q7TR79,inactive
same,odorant receptor agonist call,UniProt Q7TRX0,inactive
C=CC(=O)CCCCC,odorant receptor agonist call,UniProt Q7TR79,inactive
same,odorant receptor agonist call,UniProt Q7TRX0,inactive
